The source of these data is ChEMBL document CHEMBL4052792, “3-Hydroxykynurenine, a Tryptophan Metabolite Generated during the Infection, Is Active Against Trypanosoma cruzi” (ACS Med Chem Lett, 2017).

Holding throughout (type): functional
The subject of assay [1] is Trypanosoma cruzi. Briefly: Trypanocidal activity against Trypanosoma cruzi Tulahuen amastigotes infected in BALB/C mouse bone marrow derived macrophages assessed as parasite infected macrophages at 2 uM treated for 24 hrs followed by compound washout measured after 48 hrs by immunofluorescence assay (reference value: 26.84 +/- 7.81%).
Assay [2] in a line: Induction of apoptosis in BALB/C mouse BMDM assessed as cells with hypodiploid DNA content at 8000 uM after 24 hrs by FITC/propidium iodide staining based flow cytometric analysis (reference value: 29.9%). On the technique in general: In flow cytometry, cells or beads pass a laser one at a time.
The test system of assay [3] is Trypanosoma cruzi. Nature of the assay: Trypanocidal activity against Trypanosoma cruzi Tulahuen amastigotes infected in BALB/C mouse bone marrow derived macrophages assessed as reduction in endocytic index at 0.2 uM after 72 hrs by immunofluorescence assay relative to control.
Assay [4] deals with Trypanosoma cruzi. Nature of the assay: Trypanocidal activity against Trypanosoma cruzi Tulahuen amastigotes infected in BALB/C mouse bone marrow derived macrophages assessed as parasite infected macrophages at 20 uM treated for 24 hrs followed by compound washout measured after 48 hrs by immunofluorescence assay (reference value: 26.84 +/- 7.81%).
Assay [5] deals with Trypanosoma cruzi. Nature of the assay: Trypanocidal activity against Trypanosoma cruzi Tulahuen amastigotes infected in BALB/C mouse bone marrow derived macrophages assessed as parasite infected macrophages at 0.2 uM treated for 24 hrs followed by compound washout measured after 48 hrs by immunofluorescence assay (reference value: 26.84 +/- 7.81%).
Assay [6] in a line: Induction of apoptosis in BALB/C mouse BMDM assessed as cells with hypodiploid DNA content at 0.2 uM after 24 hrs by FITC/propidium iodide staining based flow cytometric analysis (reference value: 29.9%).
Assay [7] has as its system Trypanosoma cruzi. Briefly: Trypanocidal activity against Trypanosoma cruzi Tulahuen amastigotes infected in BALB/C mouse bone marrow derived macrophages assessed as endocytic index at 0.2 uM treated for 24 hrs followed by compound washout measured after 48 hrs by immunofluorescence assay (reference value: 213.66 +/- 58.79).
Assay [8] relates to Trypanosoma cruzi. Nature of the assay: Induction of mitochondrial membrane potential in Trypanosoma cruzi Tulahuen trypomastigotes at 10 mM after 24 hrs by Rh123/PI staining-based flow cytometric analysis (reference value: 3.25 +/- 1.66%). Put shortly:
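Trypomastigotes were treated with 3-HK for 24 h at 37 °C, then incubated with PI plus Rh123. Rh123 fluorescence was read by flow cytometry in PI-negative (live) parasites. The depolarized fraction was taken as the low-fluorescence M2 population. Index of variation = (treated median − control median)/control median. Three experiments were run.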

The subject of assay [9] is Trypanosoma cruzi. Nature of the assay: Trypanocidal activity against Trypanosoma cruzi Tulahuen amastigotes infected in BALB/C mouse bone marrow derived macrophages assessed as parasite infected macrophages at 200 uM treated for 24 hrs followed by compound washout measured after 48 hrs by immunofluorescence assay (reference value: 26.84 +/- 7.81%).
In assay [10] the test system is Trypanosoma cruzi. Nature of the assay: Trypanocidal activity against Trypanosoma cruzi Tulahuen amastigotes infected in BALB/C mouse bone marrow derived macrophages assessed as endocytic index at 200 uM treated for 24 hrs followed by compound washout measured after 48 hrs by immunofluorescence assay (reference value: 213.66 +/- 58.79).
In assay [11] the test system is Trypanosoma cruzi. Briefly: Trypanocidal activity against Trypanosoma cruzi Tulahuen amastigotes infected in BALB/C mouse bone marrow derived macrophages assessed as endocytic index at 2000 uM treated for 24 hrs followed by compound washout measured after 48 hrs by immunofluorescence assay (reference value: 213.66 +/- 58.79).

The structures appear in SMILES notation.

Consider `Nc1c(O)cccc1C(=O)C[C@H](N)C(=O)O`, for which the Activity is listed as 12.4% with Trypanosoma cruzi [1]; 29.9% in assay [2]; 8.63% in the assay on Trypanosoma cruzi [4]; 10.85% in the assay on Trypanosoma cruzi [5]; 27.5% in assay [6]; 67.61 in the assay with Trypanosoma cruzi [7]. Also, the Activity in the assay on Trypanosoma cruzi [8] is given as 40%; with Trypanosoma cruzi [9], 7.76%; in the assay on Trypanosoma cruzi [10] it was 51.43; with Trypanosoma cruzi [11] it was 104.34. The inhibition (as a rule, the drop in the measured response relative to a control, in per cent) at 0.2 µM in the assay with Trypanosoma cruzi [3] was 68%.
